The source made the active and inactive calls.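 Rule for the calls, unless noted: active = inhibition above 20% together with a positive visual image hit; inconclusive = visual image hit but inhibition not above 20%; inactive = no visual image hit.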
What was measured:
[1] = inhibitors of TNFa-induced NFkB p65 translocation, primary screen, imaging, HUVEC, MLSMR starter and 10KST1 sets (AID 438); conditions: HUVEC TNFa-induced p65 nuclear translocation; cell count: measured here: nuclei count (cytotoxicity indicator), at 2.08 µM; inhibition: at 2 µM, stronger effect = higher value, 0% TNFa-plus-vehicle, 100% no-TNFa wells;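 note: compound added about 3h40 before a 20 min TNFalpha stimulation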;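 for inhibition: signal is the nuclear over cytoplasmic p65 intensity ratio per well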
[2] = endothelial E-selectin expression blockers – imaging, HUVEC, immunofluorescence, MLSMR starter and 10KST1 sets, primary screen (AID 487;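 active = visually confirmed hit in the image check and inhibition above 20%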;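 for inhibition: signal is fraction of cell area covered by stained E-selectin grains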;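 for nuclei count: 100% = median nuclei count of all wells on the same plate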); conditions: HUVEC TNFalpha-induced E-selectin immunofluorescence imaging, at 2 µM; inhibition: stronger effect = higher value; nuclei count: measured here: cell number, toxicity
[3] = Primary imaging screen for DUSP6 inhibitors that restore phospho-Erk in transfected HeLa cells, chemical complementation (AID 609;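 active = compounds giving at least 50% inhibition in the cell-based MKP-3 phosphatase rescue imaging test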;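 for inhibition: phospho-Erk level distribution per well compared with pooled transfected vehicle control wells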); conditions: HeLa MKP-3 transfected, phospho-Erk imaging KS statistic, at 10 µM, cells stimulated with TPA for 15 min
[4] = target: Dual specificity protein phosphatase 6 (Homo sapiens) (UniProt Q16828); assay: as above; conditions: HeLa MKP-3 transfected, phospho-Erk imaging KS statistic; at 10 µM; stronger effect = higher value; cells stimulated with TPA for 15 min
[5] = target: Voltage-gated potassium channel subunit beta-2 (Rattus norvegicus) (UniProt P62483); assay: inhibitors of rat Kvbeta2 reductase activity – biochemical, NADPH fluorescence, primary screen (AID 622;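 active = fluorescence slope higher than the sample average by over 3 SD, cut at about -0.22 in these data, passing the limit was not always enough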;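 note: slope of raw intensity against log time taken from 70 to 1610 s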); conditions: recombinant KvBeta, 4-cyanobenzaldehyde reduction, at 10 µM, stronger effect = higher value
[6] = target: Voltage-gated potassium channel subunit beta-2 (Rattus norvegicus) (UniProt P62483); assay: enhancers of rat Kvbeta2 NADPH turnover – biochemical, NADPH fluorescence, primary screen (AID 623;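 active = NADPH fluorescence slope more negative than the mean of all samples by about 3 SD, 99.7% confidence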;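 note: fluorescence intensity change per second fitted from 20 to 320 s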); conditions: Recombinant KvBeta, NADPH fluorescence decrease slope, 10 min; at 10 µM; stronger effect = lower value
[7] = target: Alpha-2C adrenergic receptor (Homo sapiens) (UniProt P18825); assay: compounds altering alpha2C-coupled GIRK flux – cell-based, HEK293 alpha2C/GIRK1/2, thallium flux, primary screen (AID 624;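 active = fluorescence slope after compound addition differing from the mean of all screened samples at 99.7% confidence, in either direction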;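 note: slope of fluorescence ratio to pre-addition baseline per second over 15 to 24 s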); conditions: thallium flux BTC fluorescence, at 10 µM, actives lie on both sides
[8] = inhibitors of larval lipid processing in zebrafish, primary screen, whole organism, PED6 fluorescence, gall bladder and intestine (AID 686;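 active = a full or partial loss of lipid-probe fluorescence in the fish gall bladder, intestine or both, judged by eye; inactive = no fluorescence loss, or compound toxic to the fish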;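 note: larvae 5 to 7 days old with five fish per well; signal comes from phospholipase A2 cleavage of quenched PED6 carried via bile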); conditions: Zebrafish larvae PED6 lipid processing, fluorescence scoring; screened at 20 µM (by protocol)
How it was run: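 Incubation: overnight exposure of larvae to compound plus PED6 / Test system: live zebrafish larvae aged 5-7 days, whole organism / Amount: 5 larvae per well / Read-out basis: visual per-well fluorescence inhibition score / Signal: visual fluorescence microscopy scoring of gall bladder, gut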

[9] = loss of swimming-algae plug formation – whole organism, Chlamydomonas reinhardtii, WT vs cilia-less mutant, absorbance, 96-well, primary screen (AID 463189;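 active = inhibition at or above 50% relative to wild type and mutant plate controls; inactive = inhibition below 50%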;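 note: 0% = wild type cc124 cells in DMSO and 100% = ciliumless bld1 mutant cells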); conditions: Chlamydomonas reinhardtii gravitaxis, OD600 absorbance, 2 days; at 10 µM; stronger effect = higher value
[10] = measured here: cell density z-score
[11] = measured here: nuclear c-Myc green intensity z-score
[12] = measured here: nuclear pErk red intensity z-score, stronger effect = higher value

Chain of Dual specificity protein phosphatase 6 (Homo sapiens) (Q16828 whole entry, looked up): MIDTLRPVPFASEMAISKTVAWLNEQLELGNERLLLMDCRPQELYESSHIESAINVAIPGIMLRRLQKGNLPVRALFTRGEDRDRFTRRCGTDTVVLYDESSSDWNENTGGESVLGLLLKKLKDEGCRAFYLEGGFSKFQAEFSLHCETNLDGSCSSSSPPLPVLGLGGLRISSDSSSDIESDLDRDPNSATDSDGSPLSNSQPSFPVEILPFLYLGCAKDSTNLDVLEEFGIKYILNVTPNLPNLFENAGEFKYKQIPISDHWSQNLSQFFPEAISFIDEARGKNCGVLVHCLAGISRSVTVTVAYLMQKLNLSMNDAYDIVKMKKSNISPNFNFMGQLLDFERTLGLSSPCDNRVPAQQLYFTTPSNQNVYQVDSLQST
Chain of Voltage-gated potassium channel subunit beta-2 (Rattus norvegicus) (P62483 whole entry, looked up): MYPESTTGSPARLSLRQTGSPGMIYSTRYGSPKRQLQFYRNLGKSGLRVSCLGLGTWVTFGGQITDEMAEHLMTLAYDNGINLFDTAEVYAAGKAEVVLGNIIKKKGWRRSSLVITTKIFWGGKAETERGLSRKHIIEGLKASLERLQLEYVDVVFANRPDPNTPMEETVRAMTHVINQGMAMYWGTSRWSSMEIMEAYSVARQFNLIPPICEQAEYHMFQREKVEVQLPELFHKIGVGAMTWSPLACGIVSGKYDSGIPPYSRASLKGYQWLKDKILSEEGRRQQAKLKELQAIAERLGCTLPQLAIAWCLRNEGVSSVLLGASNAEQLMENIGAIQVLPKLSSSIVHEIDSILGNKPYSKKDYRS
Chain of Alpha-2C adrenergic receptor (Homo sapiens) (P18825 whole entry, looked up): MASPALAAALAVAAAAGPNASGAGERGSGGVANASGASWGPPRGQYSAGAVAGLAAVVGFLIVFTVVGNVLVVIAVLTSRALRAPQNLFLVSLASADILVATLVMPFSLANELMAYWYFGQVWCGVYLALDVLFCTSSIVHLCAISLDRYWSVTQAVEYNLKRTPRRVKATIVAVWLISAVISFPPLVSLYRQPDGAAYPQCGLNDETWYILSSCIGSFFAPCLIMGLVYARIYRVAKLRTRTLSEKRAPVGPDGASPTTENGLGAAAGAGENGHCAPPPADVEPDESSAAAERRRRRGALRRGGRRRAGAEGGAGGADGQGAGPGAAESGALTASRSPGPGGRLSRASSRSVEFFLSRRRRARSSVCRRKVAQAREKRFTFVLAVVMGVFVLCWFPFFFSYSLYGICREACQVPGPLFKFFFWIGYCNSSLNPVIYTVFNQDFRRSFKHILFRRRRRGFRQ

Structure (SMILES) | cell count [1] | inhibition [1] | inhibition [2] | nuclei count [2] [%] | z-score [3, 10] | z-score [3, 11] | z-score [3, 12] | inhibition [4] | fluorescence slope [5] | NADPH fluorescence slope [6] | slope [7] | outcome [8] | inhibition [9]
COc1ccccc1N1CCN(CCCCOc2ccc(F)cc2)CC1 | 461 | -6.8% (inactive) | -62.1% (inactive) | 116 | 1.12 | -0.735 | -0.613 | 26.6% (inactive) | -0.52 (inactive) | -3.7e-05 (inactive) | 0.00493 (inactive) | inactive | 9.82% (inactive)
O=C(NCCOCCOCCNC(=O)c1cccnc1)c1cccnc1 | 490 | 0.8% (inactive) | -165% (inactive) | 151 | -2.67 | -0.0249 | -0.654 | 34.8% (inactive) | -0.514 (inactive) | -7.5e-05 (inactive) | 0.00454 (inactive) | inactive | -5.31% (inactive)
CCN1CCN(c2nc3c(C)cccn3c(=O)c2/C=C(\C#N)S(=O)(=O)c2ccc(C)cc2)CC1 | 519 | -0.8% (inactive) | -173% (inactive) | 118 | 0.354 | -1.44 | 0.701 | 1.6e-07% (inactive) | -0.51 (inactive) | -6.4e-05 (inactive) | 0.00274 (inactive) | inactive | 14.6% (inactive)
Oc1c(C=NCc2ccncc2)sc2ccccc12 | 666 | -11.1% (inactive) | -63.6% (inactive) | 177 | -0.185 | 0.688 | 2.15 | -4.27% (inactive) | -0.425 (inactive) | -6.8e-05 (inactive) | 0.00509 (inactive) | inactive | -6.05% (inactive)
S=c1nc(-c2ccccc2)[nH]n1-c1ccccc1 | 339 | -3.4% (inactive) | -90.9% (inactive) | 110 | 1.6 | -1.83 | -0.637 | 11.4% (inactive) | -0.454 (inactive) | 3.3e-06 (inactive) | 0.0253 (active) | inactive | -5.69% (inactive)
CSc1nnc2n(C3CCCCC3)c(=O)c3c4c(sc3n12)CCCC4 | 609 | -10.6% (inactive) | -12.8% (inactive) | 111 | -0.921 | -0.992 | -0.882 | -2.07% (inactive) | -0.502 (inactive) | -0.000304 (inactive) | 0.0054 (inactive) | inactive | -18.3% (inactive)
N#CCCn1cnc2c(=S)nc[nH]c21 | 355 | -12.9% (inactive) | -142% (inactive) | 181 | 0.101 | 0.0894 | 1.37 | 1.6e-07% (inactive) | -0.438 (inactive) | -0.000132 (inactive) | 0.00509 (inactive) | inactive | -4.04% (inactive)
Cc1nc(NS(=O)(=O)c2ccccc2)sc1NC(=O)OCCN(C)C | 362 | -18.9% (inactive) | -107% (inactive) | 130 | 1.66 | -0.339 | -0.337 | 24.3% (inactive) | -0.331 (inactive) | 2.1e-06 (inactive) | 0.00439 (inactive) | inactive | 34.8% (inactive)
Cc1nn(-c2ccccc2)c2c1C(c1ccc(F)cc1F)C(C#N)=C(N)O2 (stereo unspecified) | 611 | -19.6% (inactive) | 17.2% (inactive) | 184 | 0.29 | -0.619 | 0.392 | 19.1% (inactive) | -0.41 (inactive) | -2.3e-05 (inactive) | 0.00636 (inactive) | inactive | 18.8% (inactive)
COc1cccc(C2/C(=C(/O)c3ccc(C)cc3)C(=O)C(=O)N2Cc2ccco2)c1 (stereo unspecified) | 552 | -6.3% (inactive) | -20% (inactive) | 123 | 0.537 | 0.655 | -1.35 | 4.72% (inactive) | -0.512 (inactive) | -5.6e-05 (inactive) | 0.00539 (inactive) | inactive | 15.2% (inactive)
O=C(O)CCCC(=O)Nc1ccn(-c2ccccc2)n1 | 639 | 3.1% (inactive) | -63.9% (inactive) | 142 | 2.2 | -2.05 | 0.525 | 20.3% (inactive) | -0.486 (inactive) | -2.7e-05 (inactive) | 0.00622 (inactive) | inactive | 11.2% (inactive)
Cn1c(O)c(C=Nc2ccc(Cc3ccncc3)cc2)c(=O)n(C)c1=O | 642 | 6.6% (inactive) | -91% (inactive) | 136 | -1.1 | -0.451 | 0.687 | 4.25% (inactive) | -0.486 (inactive) | -9.5e-05 (inactive) | 0.00577 (inactive) | inactive | -1.46% (inactive)
CN1CCN(CCCCC(=O)c2ccccc2)CC1 | 600 | -9.1% (inactive) | 14.9% (inactive) | 183 | 0.5 | -1.07 | -0.798 | -6.06% (inactive) | -0.397 (inactive) | 1.3e-06 (inactive) | 0.00562 (inactive) | inactive | 68.4% (active)
O=C(CCC(=O)CCN1CCCCC1)CCN1CCCCC1 | 641 | -2.1% (inactive) | 5.3% (inactive) | 170 | -0.3 | 1.66 | 0.253 | 15.1% (inactive) | -0.506 (inactive) | -0.000129 (inactive) | 0.00498 (inactive) | inactive | 12.4% (inactive)
Cc1cc(=O)oc(C)c1C(=O)N[C@@H]1CCCCNC1=O | 433 | -2.4% (inactive) | -137% (inactive) | 150 | 0.96 | -0.243 | -0.864 | -8.27% (inactive) | -0.423 (inactive) | -6.9e-05 (inactive) | 0.00507 (inactive) | inactive | -3.12% (inactive)
CCN(CC)CCNc1nc(-c2ccco2)c2c(c1C#N)CC(C)(C)OC2 | 580 | -4.5% (inactive) | 12.3% (inactive) | 110 | 0.832 | 0.195 | 0.416 | 9.82% (inactive) | -0.379 (inactive) | 1.9e-06 (inactive) | 0.00425 (inactive) | inactive | 47.8% (inactive)
COC(=O)c1sc(NC(C)=O)c(C(=O)OC)c1C | 633 | -13.3% (inactive) | 4.8% (inactive) | 154 | 1.36 | -0.117 | -1.37 | 6.04% (inactive) | -0.516 (inactive) | -9.3e-05 (inactive) | 0.00594 (inactive) | inactive | -1.51% (inactive)
COc1cccc(COc2nc3c(c(=O)n(C)c(=O)n3C)n2C)c1 | 456 | -4.5% (inactive) | -99.3% (inactive) | 164 | -0.352 | 0.147 | -0.806 | -7.28% (inactive) | -0.325 (inactive) | -1.3e-06 (inactive) | 0.00578 (inactive) | inactive | 5.71% (inactive)
CCC1(C)Cc2c(C#N)c(N)sc(=S)c2CO1 (stereo unspecified) | 505 | -3.2% (inactive) | -128% (inactive) | 140 | 0.126 | 0.287 | -0.524 | -14% (inactive) | -0.501 (inactive) | -2.4e-05 (inactive) | 0.00206 (inactive) | inactive | 28.8% (inactive)
COc1ccc(N2C(=O)CN=C2Nc2nc(C)cc(C)n2)cc1 | 570 | -16.6% (inactive) | -179% (inactive) | 144 | 1.15 | -0.727 | 0.0405 | 1.98% (inactive) | -0.509 (inactive) | -6.2e-05 (inactive) | 0.00444 (inactive) | inactive | 0.296% (inactive)
C/C=C/c1ccccc1OCc1ccc(C(=O)O)o1 | 540 | -2.1% (inactive) | 9.9% (inactive) | 98.3 | -2.68 | 0.479 | 0.66 | 0.671% (inactive) | -0.571 (inactive) | -6.2e-05 (inactive) | 0.00529 (inactive) | inactive | -4.22% (inactive)
COc1cccc(C2/C(=C(/O)c3cnn(-c4ccccc4)c3C)C(=O)C(=O)N2CCN(C)C)c1 (stereo unspecified) | 510 | -2.9% (inactive) | -176% (inactive) | 132 | 0.354 | -0.911 | 0.0449 | -8.76% (inactive) | -0.551 (inactive) | -7.2e-05 (inactive) | 0.00551 (inactive) | inactive | 7.34% (inactive)
NC(=O)CSc1nc(N)c2c3c(sc2n1)CCCCC3 | 620 | -15.9% (inactive) | 47.7% (inactive) | 164 | -1.12 | -0.0373 | 0.273 | -2.29% (inactive) | -0.362 (inactive) | -6.1e-05 (inactive) | 0.0046 (inactive) | inactive | 10.9% (inactive)
CCOC(=O)c1cc2c(=O)n3cccc(C)c3nc2n(Cc2cccnc2)c1=N | 583 | 3.3% (inactive) | -66.9% (inactive) | 157 | 0.481 | -1.62 | 0.0154 | 4.25% (inactive) | -0.457 (inactive) | -0.000115 (inactive) | 0.00416 (inactive) | inactive | 58.8% (active)
COc1ccc(OC)c(C2C(C(=O)c3ccco3)=C(O)C(=O)N2CCCN2CCOCC2)c1 (stereo unspecified) | 546 | -4.5% (inactive) | -85% (inactive) | 159 | -1.04 | 0.589 | -0.634 | -0.674% (inactive) | -0.495 (inactive) | -3.6e-05 (inactive) | 0.0072 (inactive) | inactive | 2.93% (inactive)
C#CCSC1=C(C#N)C(c2cccs2)C(C(=O)OCC)=C(C)N1 (stereo unspecified) | 674 | -1.7% (inactive) | -59.4% (inactive) | 167 | -0.719 | 0.591 | 0.242 | -7.28% (inactive) | -0.417 (inactive) | 4.3e-06 (inactive) | 0.00405 (inactive) | inactive | -6.51% (inactive)
CC1(C)C/C(=C(/C#N)C(N)=O)CCO1 | 575 | -11.9% (inactive) | -42.1% (inactive) | 110 | 0.299 | 1.82 | -0.278 | -8.95% (inactive) | -0.392 (inactive) | 4.5e-06 (inactive) | 0.00848 (inactive) | inactive | -18.4% (inactive)

— PubChem BioAssay
